The source of these data is ChEMBL document CHEMBL1142699 (J Med Chem, 2005).

Test [1] addresses T1, Nociceptin receptor (Homo sapiens, UniProt P41146). Briefly: Agonist potency against GTPgammaS binding in CHO cell membranes expressing human NOP receptor (CHOhNOP). A digest of the protocol: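 Membranes from CHO cells stably expressing human NOP, homogenized in 50 mM Tris-HCl/0.2 mM EGTA. 20 µg homogenate, 1 h at 30 °C. Buffer: Tris-HCl, 1 mM MgCl2, 100 mM NaCl, 0.2 mM EGTA, BSA, bacitracin, 10 µM peptidase inhibitors, 100 µM GDP, 150 pM GTPγ[35S]. Nonspecific binding defined with 10 µM GTPγS.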

In test [2] the target is T1, Nociceptin receptor. Briefly: Receptor binding affinity for recombinant human N/OFQ peptide receptor (NOP) expressed in chinese hamster ovary cells. In kind it is cell-based, CHO.
Test [3] deals with T1, Nociceptin receptor. The experiment in a line: Inhibition of forskolin stimulated cAMP levels in CHO cells expressing the human NOP receptor (CHOhNOP).
Test [4] has as its target T1, Nociceptin receptor. The experiment in a line: Agonist potency against GTPgammaS binding in CHO cell membranes expressing the human NOP receptor (CHOhNOP).
For test [5], the target named is Nociceptin receptor (Cavia porcellus) (UniProt P47748). Briefly: Antagonistic potency against N/OFQ in electrically evoked contractions of guinea pig ileum at 1 uM. In kind it is functional, tissue-based.
Test [6] shares this target. The experiment in a line: Inhibition of electrically evoked contraction of guinea pig ileum; Effect evident only in some tissues. In kind it is functional, tissue-based. The conditions noted are these: filed as agonist.
Test [7] addresses Nociceptin receptor (Mus musculus) (UniProt P35377). Briefly: Inhibition of electrically evoked contraction of mouse vas deferens; Effect evident only in some tissues. As to conditions: filed as agonist. In kind it is functional.
For test [8] the target is unchanged. Briefly: Antagonistic potency against N/OFQ in electrically evoked contraction of mouse vas deferens at 1 uM. In kind it is functional, tissue-based. A digest of the protocol: (§1)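 Male Swiss mice (25-30 g). Vas deferens in 5 mL baths of Mg2+-free Krebs at 33 °C, 0.3 g tension, field-stimulated with supramaximal 1 ms pulses at 0.05 Hz, isotonic recording.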
In test [9] the target is Nociceptin receptor (Cavia porcellus) (UniProt P47748). Briefly: Maximal inhibition of electrically evoked contraction of guinea pig ileum; Effect evident only in some tissues. The conditions noted are these: filed as agonist. In kind it is functional, tissue-based.
For test [10], the target named is Nociceptin receptor (Mus musculus) (UniProt P35377). Briefly: Maximal inhibition of electrically evoked contraction of mouse vas deferens; Effect evident only in some tissues. In kind it is functional. The conditions noted are these: filed as agonist.
The target of test [11] is Nociceptin receptor (Mus musculus, UniProt P35377). The experiment in a line: (§2) Inhibition of electrically evoked contraction of mouse vas deferens. In kind it is functional. A digest of the protocol: (§3)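 Vas deferens from male Swiss mice (25-30 g), in Mg2+-free Krebs at 33 °C under 0.3 g resting tension. Field-stimulated with 1 ms supramaximal pulses at 0.05 Hz; twitches recorded isotonically. After ~1 h equilibration, cumulative concentration-response curves in 0.5 log steps. […] 5-8 experiments.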

The target in test [12] is Nociceptin receptor (Cavia porcellus) (UniProt P47748). The experiment in a line: Antagonistic potency against N/OFQ in electrically evoked contractions of guinea pig ileum at 10 uM. In kind it is functional, tissue-based.
Test [13] deals with Nociceptin receptor (Mus musculus) (UniProt P35377). The test is described as §2. In kind it is functional. A digest of the protocol:
as §3

The target of test [14] is Nociceptin receptor (Cavia porcellus) (UniProt P47748). The experiment in a line: Inhibition of electrically evoked contraction of guinea pig ileum at 10 uM. In kind it is functional, tissue-based.
Test [15] has as its target Nociceptin receptor (Mus musculus) (UniProt P35377). The experiment in a line: Antagonistic potency against N/OFQ in electrically evoked contraction of mouse vas deferens at 10 uM. In kind it is functional, tissue-based. In a few lines: as §1
The target of test [16] is Nociceptin receptor (Cavia porcellus) (UniProt P47748). The experiment in a line: Maximal inhibition of electrically evoked contraction of guinea pig ileum at 10 uM. In kind it is functional, tissue-based.
Test [17] has as its target Nociceptin receptor (Mus musculus) (UniProt P35377). Briefly: Maximal inhibition of electrically evoked contraction of mouse vas deferens at 10 uM. In kind it is functional, tissue-based.
In test [18] the target is T1, Nociceptin receptor. The experiment in a line: Agonist potency against GTPgammaS binding in CHO cell membranes expressing the human NOP receptor (CHOhNOP) at 0.1 uM. In a few lines: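 CHOhNOP membranes (20 µg) incubated 1 h at 30 °C with gentle shaking in 50 mM Tris-HCl, 1 mM MgCl2, 100 mM NaCl, 0.2 mM EGTA, 1 mg/mL BSA, 150 µM bacitracin, 10 µM peptidase inhibitors, 100 µM GDP, 150 pM GTPγ[35S]. Nonspecific binding with 10 µM GTPγS; vacuum filtration. Data as stimulation factors (ligand/basal specific DPM); pEC50 derived.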

Test [19] has as its target T1, Nociceptin receptor. The experiment in a line: Inhibition of forskolin stimulated cAMP levels in CHO […] expressing the human NOP receptor (CHOhNOP). In kind it is functional, cell-based.
Test [20] concerns the target Nociceptin receptor (Mus musculus) (UniProt P35377). Briefly: Inhibition of electrically evoked contraction of mouse vas deferens at 10 uM. In kind it is functional.
The target of test [21] is T1, Nociceptin receptor. The experiment in a line: Antagonistic potency against N/OFQ induced GTPgammaS binding to human NOP receptor expressed in CHO cell membranes at 0.1 uM. In kind it is functional.
For test [22], the target named is T1, Nociceptin receptor. As to conditions: CHO.

Structures are written as SMILES. Activity calls are given as the source filed them. No cut-off for these calls is given here. Numbered stars: 1 amine (or outer) side, 2 acyl side, 3 side chain; on linkers, the order of the positions; unused ones are H or OH. Square brackets hold non-standard residues; d marks the D form. Peptide text beside a SMILES is read from it. X1 = N[C@@H](Cc1ccccc1)CN(CC(=O)[*:2])[*:1]; Phe(4-F) = N[C@@H](Cc1ccc(F)cc1)C(=O)O

Chain of Nociceptin receptor (Cavia porcellus) (P47748 whole entry): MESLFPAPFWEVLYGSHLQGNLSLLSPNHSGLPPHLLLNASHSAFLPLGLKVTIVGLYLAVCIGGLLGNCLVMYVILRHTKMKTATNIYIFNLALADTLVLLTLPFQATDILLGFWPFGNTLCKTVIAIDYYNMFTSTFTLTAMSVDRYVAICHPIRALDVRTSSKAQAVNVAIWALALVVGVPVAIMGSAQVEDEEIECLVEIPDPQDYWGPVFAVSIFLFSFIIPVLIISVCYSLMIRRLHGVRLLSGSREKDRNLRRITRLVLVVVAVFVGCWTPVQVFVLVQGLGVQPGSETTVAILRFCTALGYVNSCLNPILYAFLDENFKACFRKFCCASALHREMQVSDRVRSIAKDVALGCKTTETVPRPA
Chain of Nociceptin receptor (Mus musculus) (P35377 whole entry): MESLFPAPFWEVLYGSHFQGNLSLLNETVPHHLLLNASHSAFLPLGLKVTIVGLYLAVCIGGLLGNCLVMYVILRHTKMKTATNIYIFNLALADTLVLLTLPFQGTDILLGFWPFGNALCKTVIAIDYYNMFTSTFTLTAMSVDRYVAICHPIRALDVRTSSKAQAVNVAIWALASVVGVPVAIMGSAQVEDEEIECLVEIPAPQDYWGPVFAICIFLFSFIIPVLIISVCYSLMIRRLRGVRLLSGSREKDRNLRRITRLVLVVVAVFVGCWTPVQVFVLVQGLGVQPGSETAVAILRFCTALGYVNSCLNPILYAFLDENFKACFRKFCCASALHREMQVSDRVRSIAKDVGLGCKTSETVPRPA
T1 sequence (P41146 whole entry): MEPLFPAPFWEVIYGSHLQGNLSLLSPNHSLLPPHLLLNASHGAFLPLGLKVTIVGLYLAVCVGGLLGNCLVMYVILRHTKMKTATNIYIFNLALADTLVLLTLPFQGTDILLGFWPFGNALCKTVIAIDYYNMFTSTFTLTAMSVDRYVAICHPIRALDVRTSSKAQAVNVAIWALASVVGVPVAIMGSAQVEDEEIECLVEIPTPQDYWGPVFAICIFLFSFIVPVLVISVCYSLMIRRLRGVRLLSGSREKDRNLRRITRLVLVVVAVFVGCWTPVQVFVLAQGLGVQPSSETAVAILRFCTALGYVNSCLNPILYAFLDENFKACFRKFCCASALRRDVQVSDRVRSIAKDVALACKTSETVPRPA
Chain of Nociceptin receptor (Mus musculus, UniProt P35377) (P35377 whole entry): as the sequence (P35377 whole entry) above

Consider `C[C@H](NC(=O)CNC(=O)[C@@H](NC(=O)[C@H](Cc1ccc(F)cc1)NC(=O)CNC(=O)CNC(=O)CNCc1ccccc1)[C@@H](C)O)C(=O)N[C@@H](CCCN=C(N)N)C(=O)N[C@@H](CCCCN)C(=O)N[C@@H](CO)C(=O)N[C@@H](C)C(=O)N[C@@H](CCCN=C(N)N)C(=O)N[C@@H](CCCCN)C(=O)N[C@@H](CCCN=C(N)N)C(=O)N[C@@H](CCCCN)C(=O)N[C@@H](CC(N)=O)C(=O)N[C@@H](CCC(N)=O)C(N)=O`, for which the EC50 was 0.407 nM in test [1] and 4.9 nM in test [3]. In addition, the Ki in [2] is 0.0251 nM.

With `CC(C)C[C@H](NC(=O)[C@H](CCCCN)NC(=O)[C@H](CCCN=C(N)N)NC(=O)[C@H](C)NC(=O)[C@H](CO)NC(=O)[C@H](CCCCN)NC(=O)[C@H](CCCN=C(N)N)NC(=O)[C@H](C)NC(=O)CNC(=O)[C@@H](NC(=O)[C@H](Cc1ccccc1)NC(=O)CNC(=O)CNC[C@@H](N)Cc1ccccc1)[C@@H](C)O)C(=O)N[C@@H](C)C(=O)N[C@@H](CC(N)=O)C(=O)N[C@@H](CCC(N)=O)C(N)=O` (H-[X1]GFTGARKSARKLANQ-NH2), the EC50 in test [4] is 5.25 nM; in [3] it was 0.759 nM. For the same compound, the pKb in [5] is 6.65; in test [8], 7.17. In addition, in test [6], the “Log EC50” value is “Agonist”. For the same compound, in [7], the Activity result was “Agonist”. Further, the Emax entry in [9] and in test [10] was “Agonist” each time. Further, the Ki in test [2] was 0.129 nM.

On to `C[C@H](NC(=O)CNC(=O)[C@@H](NC(=O)[C@H](Cc1ccc(F)cc1)NC(=O)CNC(=O)CNC[C@@H](N)Cc1ccccc1)[C@@H](C)O)C(=O)N[C@@H](CCCN=C(N)N)C(=O)N[C@@H](CCCCN)C(=O)N[C@@H](CO)C(=O)N[C@@H](C)C(=O)N[C@@H](CCCN=C(N)N)C(=O)N[C@@H](CCCCN)C(=O)N[C@@H](CCCN=C(N)N)C(=O)N[C@@H](CCCCN)C(=O)N[C@@H](CC(N)=O)C(=O)N[C@@H](CCC(N)=O)C(N)=O` (H-[X1]G[Phe(4-F)]TGARKSARKRKNQ-NH2), for which the EC50 was 0.209 nM in test [4], 1.02 nM in test [11] and 0.302 nM in test [3]. In addition, in [2], the Ki is 0.02 nM.

Consider `CC(C)C[C@H](NC(=O)[C@H](CCCCN)NC(=O)[C@H](CCCN=C(N)N)NC(=O)[C@H](C)NC(=O)[C@H](CO)NC(=O)[C@H](CCCCN)NC(=O)[C@H](CCCN=C(N)N)NC(=O)[C@H](C)NC(=O)CNC(=O)[C@@H](NC(=O)[C@H](Cc1ccccc1)NC(=O)CNC(=O)CNC(=O)CNCc1ccccc1)[C@@H](C)O)C(=O)N[C@@H](C)C(=O)N[C@@H](CC(N)=O)C(=O)N[C@@H](CCC(N)=O)C(N)=O`, for which the pKb in test [12] was 6.21; in [15], 6.07. Further, the “Log EC50” value in test [13] and in test [14] was “inactive” each time. The Emax result in test [16] and in [17] was “inactive” throughout.

For the compound `C[C@H](NC(=O)CNC(=O)[C@@H](NC(=O)[C@H](Cc1ccccc1)NC(=O)CNC(=O)CNC(=O)CNCc1ccccc1)[C@@H](C)O)C(=O)N[C@@H](CCCN=C(N)N)C(=O)N[C@@H](CCCCN)C(=O)N[C@@H](CO)C(=O)N[C@@H](C)C(=O)N[C@@H](CCCN=C(N)N)C(=O)N[C@@H](CCCCN)C(=O)N[C@@H](CCCN=C(N)N)C(=O)N[C@@H](CCCCN)C(=O)N[C@@H](CC(N)=O)C(=O)N[C@@H](CCC(=O)N(N)N)C(=O)NN`, the “Log EC50” value in test [18], in test [19], in test [14] and in test [20] was “inactive” in each case. Also, the pKb in test [5] is 6.79; in test [8], 7.24; in [21], 9.13; in test [22], 7.11. Moreover, the Emax entry in test [16] and in [17] was “inactive” each time.
